{
  "source": "ChEMBL document CHEMBL1143377",
  "about": "“Design, synthesis, and evaluation of potent, nonpeptidic mimetics of second mitochondria-derived activator of caspases” (J Med Chem, 2009)",
  "key": {"[1]": {"system": "MDA-MB-231", "experiment": "Induction of apoptosis in human MDA-MB-231 cells assessed as increase in caspase 3 activation after 24 hrs by Western blotting", "assay_type": "functional, cell-based", "in_short": "(§1)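 MDA-MB-231 breast cancer cells were exposed to Smac mimetics for 24 hours. Cell proteins were then probed on Western blots with specific antibodies against cIAP-1, XIAP, cleaved caspase-8, pro- and cleaved caspase-3, and cleaved PARP. GAPDH served as the loading control.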"}, "[2]": {"system": "MDA-MB-231", "experiment": "Induction of apoptosis in human MDA-MB-231 cells assessed as increase in caspase 8 activation after 24 hrs by Western blotting", "assay_type": "functional, cell-based", "in_short": "as §1"}, "[3]": {"system": "MDA-MB-231", "experiment": "Induction of apoptosis in human MDA-MB-231 cells assessed as PARP cleavage after 24 hrs by Western blotting", "assay_type": "functional, cell-based", "in_short": "as §1"}, "[4]": {"system": "MDA-MB-231", "experiment": "Induction of cIAP1 degradation in human MDA-MB-231 cells after 24 hrs by Western blotting", "assay_type": "functional, cell-based", "in_short": "as §1"}, "[5]": {"system": "MDA-MB-231", "experiment": "cells", "settings": "Homo sapiens, MDA-MB-231, 96 h"}},
  "data": [
    {"smiles": "CN[C@@H](C)C(=O)N[C@H]1CCCC[C@H]2[C@@H](Cc3ccccc3)C[C@@H](C(=O)N[C@@H]3CCCc4ccccc43)N2C1=O", "values": [
      {"measurement": "Activity", "setting": "[1]", "value": "Dose-dependent effect"},
      {"measurement": "Activity", "setting": "[2]", "value": "Dose-dependent effect"},
      {"measurement": "Activity", "setting": "[3]", "value": "Dose-dependent effect"},
      {"measurement": "Activity", "setting": "[4]", "value": "Dose-dependent effect"}
    ]},
    {"smiles": "CN[C@@H](C)C(=O)N[C@H]1C/C=C\\C[C@H]2[C@@H](Cc3ccccc3)C[C@@H](C(=O)N[C@@H]3CCCc4ccccc43)N2C1=O", "values": [
      {"measurement": "IC50", "setting": "[5]", "value": 26, "unit": "nM"}
    ]},
    {"smiles": "CN[C@@H](C)C(=O)N[C@H]1CCCC[C@H]2CC[C@@H](C(=O)NC(c3ccccc3)c3ccccc3)N2C1=O", "values": [
      {"measurement": "Activity", "setting": "[1]", "value": "Dose-dependent effect"},
      {"measurement": "Activity", "setting": "[2]", "value": "Dose-dependent effect"},
      {"measurement": "Activity", "setting": "[3]", "value": "Dose-dependent effect"},
      {"measurement": "Activity", "setting": "[4]", "value": "Dose-dependent effect"},
      {"measurement": "IC50", "setting": "[5]", "value": 259, "unit": "nM"}
    ]},
    {"smiles": "CN[C@@H](C)C(=O)N[C@H]1CCCC[C@H]2CC[C@@H](C(=O)N[C@@H]3CCCc4ccccc43)N2C1=O", "values": [
      {"measurement": "Activity", "setting": "[1]", "value": "Dose-dependent effect"},
      {"measurement": "Activity", "setting": "[2]", "value": "Dose-dependent effect"},
      {"measurement": "Activity", "setting": "[3]", "value": "Dose-dependent effect"},
      {"measurement": "Activity", "setting": "[4]", "value": "Dose-dependent effect"}
    ]}
  ]
}
